A short description of data set [1]: Oral bioavailability in rat (Sprague-Dawley) (male) (dose 10 mg/kg i.v.). As to conditions: in vivo. It counts as ADME, organism-based. In outline: (§1)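 Male Sprague-Dawley rats dosed intravenously or orally. Intact compound measured in plasma by HPLC-UV after protein-precipitation sample preparation. Half-life reported as harmonic mean apparent terminal disposition half-life. Bioavailability is absolute oral bioavailability. Some comparator values are archival data.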

The nature of data set [2]: Oral bioavailability in rat (Sprague-Dawley) (male) (dose 25 mg/kg p.o.). It counts as ADME, organism-based. As to conditions: in vivo. In short, it runs like this:
as §1

Data set [3] in a line: Cmax value in Male Sprague-Dawley Rat at dose 10 (mg/kg iv). In kind it is ADME, organism-based. The arrangement: dose 10 mg/kg, route intravenous. As to conditions: in vivo. In outline:
as §1

Data set [4] in a line: Cmax value in Male Sprague-Dawley Rat at dose 25 (mg/kg po). It counts as ADME, organism-based. The arrangement: dose 25 mg/kg, route oral. As to conditions: in vivo. In short, it runs like this:
as §1

Data set [5] can be described thus: Tmax value in Male Sprague-Dawley Rat at dose 25 (mg/kg po) [tmax (h)]. As to conditions: in vivo. It counts as ADME, organism-based. In short, it runs like this: as §1
A short description of data set [6]: Volume distribution in Male Sprague-Dawley Rat (10 mg/kg iv). In kind it is ADME, organism-based. As to conditions: in vivo, read-out: Vss. In short, it runs like this:
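Male Sprague-Dawley rats given the compound intravenously. Intact compound in plasma was measured by HPLC-UV after protein-precipitation sample preparation.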

Data set [7] can be described thus: Harmonic mean apparent terminal disposition half-life [t1/2beta (h)] in Male Sprague-Dawley Rat at dose 10 (mg/kg iv). It counts as ADME, organism-based. As to conditions: in vivo, read-out: T1/2 beta (converted). In short, it runs like this: as §1
Another data set is filed under the species Rattus norvegicus. The experiment in a line: Compound was evaluated for metabolic stability via In vitro Rat 5E6 cell at 50 uM concentration. In kind it is functional.
The nature of data set [8]: Plasma clearance in Male Sprague-Dawley Rat (10 mg/kg iv). It counts as ADME, organism-based. In short, it runs like this: as §1
In another data set the test system is Escherichia coli. The experiment in a line: In vitro minimum inhibitory concentration (MIC) against Escherichia coli UC6674. It counts as functional. In short, it runs like this: (§2)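 MIC determined by standard broth microdilution, defined as the lowest drug concentration (µg/mL) inhibiting visible growth.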
The next data set deals with Haemophilus influenzae. The experiment in a line: In vitro minimum inhibitory concentration (MIC) against Haemophilus influenzae UC30063. In kind it is functional. In short, it runs like this:
as §2

In the next data set the test system is Moraxella catarrhalis. The data set is described as follows: In vitro minimum inhibitory concentration (MIC) against Moraxella catarrhalis UC30610. In kind it is functional. In short, it runs like this:
as §2

The test system of data set [9] is Staphylococcus epidermidis. The experiment in a line: In vitro minimum inhibitory concentration (MIC) against Staphylococcus epidermidis UC12084. In kind it is functional. In short, it runs like this: as §2

The source of these data is ChEMBL document CHEMBL1144880, “Identification of phenylisoxazolines as novel and viable antibacterial agents active against Gram-positive pathogens” (J Med Chem, 2003).

Converted amounts (≈) assume the structure as drawn. A value given as a limit tells only on which side of the number the result lay.

Usually bioavailability stands for dose-corrected exposure relative to a reference, in per cent. Read a high bioavailability as good availability. The Cmax is the maximum level reached in the sampled fluid or tissue. In general, Tmax refers to the time at which the peak concentration occurs. For orientation: clearance means the volume of plasma or blood freed of the substance per unit of time. Turning to `CC(=O)NC[C@H]1CN(c2ccc(N3CCN(C(=O)CO)CC3)c(F)c2)C(=O)O1` [EPEREZOLID], the F in data set [1] was 100%. The same molecule gave a bioavailability in [2] of 56%. The Cmax was determined as 20800 ng/mL in data set [3] and 2260 ng/mL in [4]. Also, the Tmax in data set [5] is 79.8 min. Further, in [6], the Vd amounted to 0.99 L/kg. Further, the half-life in data set [7] is 57.6 min. In addition, the “Remaining at 40 min” value in the data set listed under Rattus norvegicus was determined as 102%. The molecule further came in with a clearance in [8] of 24.9 mL/min/kg.

On to `CC(=O)NC[C@H]1CN(c2ccc(N3CCOCC3)c(F)c2)C(=O)O1` [LINEZOLID], for which, in [5], the Tmax was found to be 18.6 min. Also, the MIC was > 32 µg/mL against Escherichia coli, 16 µg/mL (≈ 47.4 µM) against Haemophilus influenzae, 8 µg/mL (≈ 23.7 µM) in the data set on Moraxella catarrhalis and 1 µg/mL (≈ 2.96 µM) in data set [9]. In addition, the “Remaining at 40 min” value in the data set filed under Rattus norvegicus is listed as 97%.
